Test results published in publication PMC7238799 (Pulmonary Circulation, 2020).

What was measured:
healthy subjects [1] = test: Multiple ascending dose; format: in vivo, human
In short: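 Subjects on test compound or placebo were domiciled up to 31 days (QD Cohorts 1–2) or 34 days (BID Cohort 3), with a 48-h drug-free follow-up. Monitoring at multiple time points covered adverse events, vital signs, 12-lead ECG with intensive ECG monitoring in all cohorts, and safety labs (serum chemistry, hematology, urinalysis). Data were summarized descriptively by treatment group.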

plasma protein = conditions: animals and humans; cited from earlier work
[2] = test system: prostacyclin (IP) receptor; conditions: cited from earlier work
healthy subjects [3] = test: Single ascending dose; format: in vivo, human
In short: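 Subjects received a single oral dose of test compound or identical-appearing placebo capsule and were kept as in-patients. Over seven days, adverse events, vital signs, 12-lead ECG and safety labs (serum chemistry, hematology, urinalysis) were assessed at multiple time points. Data were summarized descriptively by treatment group.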

[4] = test system: rat monocrotaline model of PAH; conditions: oral; cited from earlier work
[5] = Cohorts 1 and 2, QD, all dose levels, n = 20
[6] = total ralinepag, all single doses, n = 24

O=C(O)COC[C@H]1CC[C@H](COC(=O)N(c2ccccc2)c2ccc(Cl)cc2)CC1 [ralinepag]
Nausea, subjects (%) (healthy subjects [1]; [5]): 17 (85%)
Non-cardiac chest pain, subjects (%) (healthy subjects [1]; [5]): 2 (10%)
Number of AEs reported (healthy subjects [1]; [5]): 230
Ocular hyperemia, subjects (%) (healthy subjects [1]; [5]): 0
Oropharyngeal pain, subjects (%) (healthy subjects [1]; [5]): 2(10%)
Pain in extremity, subjects (%) (healthy subjects [1]; [5]): 3 (15%)
Pain in jaw, subjects (%) (healthy subjects [1]; [5]): 13 (65%)
Palpitations, subjects (%) (healthy subjects [1]; [5]): 4 (20%)
Paraesthesia, subjects (%) (healthy subjects [1]; [5]): 1 (5%)
Pruritus, subjects (%) (healthy subjects [1]; [5]): 1 (5.0%)
Restless leg syndrome, subjects (%) (healthy subjects [1]; [5]): 1 (5%)
Somnolence, subjects (%) (healthy subjects [1]; [5]): 3 (15%)
Total (%) subjects with at least one AE (healthy subjects [1]; [5]): 20 (100%)
Total (%) subjects with at least one SAE (healthy subjects [1]; [5]): 1 (5.0%)
Tremor, subjects (%) (healthy subjects [1]; [5]): 2 (10%)
Vomiting, subjects (%) (healthy subjects [1]; [5]): 12 (60%)
Subjects withdrawn from the study due to AEs (healthy subjects [1]; Cohorts 1 and 2, receiving ralinepag): three
Tolerability versus dose (healthy subjects [1]; QD (up to 400 µg) or BID (up to 70 µg) dosing): tolerability decreasing with increasing dose
QT prolongation (12-lead Holter ECG, high-precision QT analysis) (healthy subjects [1]; QD and BID dose ranges evaluated): not likely to be associated with QT prolongation
Serious adverse event (healthy subjects [1]; one subject, 50 µg QD, Cohort 2, possibly related to study medication): SAE of atrial fibrillation considered moderate in intensity
Plasma protein binding (plasma protein): ~99%
Maximal cAMP stimulation (efficacy percentage relative to iloprost) [2]: 67%
Type of IP receptor agonism [2]: strong partial agonist
Functional potency relative to ACT-333679 ([2]; greater potency than selexipag active metabolite): 6–8 fold
SAEs recorded (healthy subjects [3]; any doses tested): no SAEs
Vital signs, ECGs, safety laboratory tests (healthy subjects [3]; any single dose level): no clinically significant safety issues
Abdominal pain, subjects (%) (healthy subjects [3]; single oral dose 30 µg, n = 6): 0
Flushing, subjects (%) (healthy subjects [3]; single oral dose 30 µg, n = 6): 0
Headache, subjects (%) (healthy subjects [3]; single oral dose 30 µg, n = 6): 2 (33.3%)
Nausea, subjects (%) (healthy subjects [3]; single oral dose 30 µg, n = 6): 0
Number of AEs reported (healthy subjects [3]; single oral dose 30 µg, n = 6): 2
Pain in jaw, subjects (%) (healthy subjects [3]; single oral dose 30 µg, n = 6): 0
Total (%) subjects with at least one AE (healthy subjects [3]; single oral dose 30 µg, n = 6): 2 (33.3%)
Vomiting, subjects (%) (healthy subjects [3]; single oral dose 30 µg, n = 6): 0
Abdominal pain, subjects (%) (healthy subjects [3]; single oral dose 50 µg, n = 6): 1 (16.7%)
Flushing, subjects (%) (healthy subjects [3]; single oral dose 50 µg, n = 6): 0
Headache, subjects (%) (healthy subjects [3]; single oral dose 50 µg, n = 6): 5 (83.3%)
Nausea, subjects (%) (healthy subjects [3]; single oral dose 50 µg, n = 6): 1 (16.7%)
Number of AEs reported (healthy subjects [3]; single oral dose 50 µg, n = 6): 11
Pain in jaw, subjects (%) (healthy subjects [3]; single oral dose 50 µg, n = 6): 2 (33.3%)
Total (%) subjects with at least one AE (healthy subjects [3]; single oral dose 50 µg, n = 6): 5 (83.3%)
Vomiting, subjects (%) (healthy subjects [3]; single oral dose 50 µg, n = 6): 0
Abdominal pain, subjects (%) (healthy subjects [3]; single oral dose 100 µg, n = 6): 1 (16.7%)
Flushing, subjects (%) (healthy subjects [3]; single oral dose 100 µg, n = 6): 1 (16.7%)
Headache, subjects (%) (healthy subjects [3]; single oral dose 100 µg, n = 6): 5 (83.3%)
Nausea, subjects (%) (healthy subjects [3]; single oral dose 100 µg, n = 6): 2 (33.3%)
Number of AEs reported (healthy subjects [3]; single oral dose 100 µg, n = 6): 17
Pain in jaw, subjects (%) (healthy subjects [3]; single oral dose 100 µg, n = 6): 3 (50.0%)
Total (%) subjects with at least one AE (healthy subjects [3]; single oral dose 100 µg, n = 6): 6 (100%)
Vomiting, subjects (%) (healthy subjects [3]; single oral dose 100 µg, n = 6): 2 (33.3%)
Tolerability of the 200 µg single dose (healthy subjects [3]; single oral dose 200 µg): not at 200 µg due to AEs of nausea and vomiting
Flushing, subjects (%) (healthy subjects [3]; single oral dose 200 µg, n = 6): 1 (16.7%)
Headache, subjects (%) (healthy subjects [3]; single oral dose 200 µg, n = 6): 5 (83.3%)
Nausea, subjects (%) (healthy subjects [3]; single oral dose 200 µg, n = 6): 3 (50.0%)
Number of AEs reported (healthy subjects [3]; single oral dose 200 µg, n = 6): 21
Pain in jaw, subjects (%) (healthy subjects [3]; single oral dose 200 µg, n = 6): 1 (16.7%)
Total (%) subjects with at least one AE (healthy subjects [3]; single oral dose 200 µg, n = 6): 6 (100%)
Vomiting, subjects (%) (healthy subjects [3]; single oral dose 200 µg, n = 6): 6 (100%)
Tolerated single dose (healthy subjects [3]; single oral dose, IR capsule, healthy subjects): up to 100 µg
Abdominal pain, subjects (%) (healthy subjects [3]; [6]): 3 (12.5%)
Flushing, subjects (%) (healthy subjects [3]; [6]): 2 (8.3%)
Headache, subjects (%) (healthy subjects [3]; [6]): 17 (70.8%)
Nausea, subjects (%) (healthy subjects [3]; [6]): 6 (25.0%)
Number of AEs reported (healthy subjects [3]; [6]): 51
Pain in jaw, subjects (%) (healthy subjects [3]; [6]): 6 (25.0%)
Total (%) subjects with at least one AE (healthy subjects [3]; [6]): 19 (79.2%)
Vomiting, subjects (%) (healthy subjects [3]; [6]): 8 (33.3%)
Efficacy in rat monocrotaline model of PAH [4]: dose-dependent oral efficacy
